Measurements of several laboratories.
Compare with care: the assays were run in different laboratories.
Target: Receptor tyrosine-protein kinase erbB-2 (ERBB2, Homo sapiens, UniProt P04626)

With `O=C(NCC1CCOCC1)c1n[nH]cc1NC(=O)c1c(F)cccc1F` the remaining binding was 90% (binding, competition with immobilised ligand; 1 µM).
The remaining binding of `Nc1cnc(N2CCc3cc(S(=O)(=O)Nc4c(F)cc(Cl)cc4F)cc(N4CCCC4=O)c32)nc1` is reported as 100% (cell-free assay, competition with immobilised ligand; 1 µM).
With `O=C(c1ccc(Nc2ncc(Cl)c(-c3cc4ccccc4s3)n2)cc1)N1CCC(N2CCCC2)CC1` the remaining binding was 100% (binding, competition with immobilised ligand; 1 µM).
For `C[C@@H]1CCN(c2nccc(-c3cnn4ncccc34)n2)C1`, the remaining binding was 90% (binding; 1 µM).
`COc1cnc(Nc2cccc(S(N)(=O)=O)c2)nc1N1CCN(c2ccccc2)C(=O)C1` gave a remaining binding of 100% (binding, competition with immobilised ligand; 1 µM).
`COc1ncc2cc3ccccc3nc2c1C#N` has a remaining binding of 70% (cell-free assay, competition with immobilised ligand; 5 µM).
With `O=C(Nc1ccc(Oc2ccc(F)cc2)cc1)N1CCc2ncccc2[C@H]1c1ccc(F)cc1` the remaining binding was 100% (cell-free assay, competition with immobilised ligand; 1 µM).
`Cc1cnc(Nc2ccc(C(=O)N3CCC(N4CCCC4)CC3)cc2)nc1-c1cc2ccccc2s1` has a remaining binding of 64% (binding, competition with immobilised ligand; 1 µM).
The remaining binding of `C[C@@H]1CN(c2ccc3ncc(-c4ccc5[nH]nc(C6CC6)c5c4)n3n2)C[C@H](C)O1` is reported as 68% (binding, competition with immobilised ligand; 0.5 µM).
With `c1cnn2ncc(-c3ccnc(N4CCC45COC5)n3)c2c1` the remaining binding was 86% (binding; 1 µM).
`FC(F)(F)Oc1cccc(-c2cnc3ccc(-c4ccncc4)nn23)c1` gave a remaining binding of 57% (cell-free assay, competition with immobilised ligand; 5 µM).
For `Cc1cnn2ncc(-c3ccnc(N(C)C)n3)c2c1`, the remaining binding was 94% (binding; 1 µM).
`O=C(Nc1cnc(Oc2ccc(F)cc2)nc1)N1CCc2ncccc2[C@@H]1c1ccc(F)cc1` has a remaining binding of 80% (cell-free assay, competition with immobilised ligand; 1 µM).
The remaining binding of `C=CC(=O)N1CCC(C(=O)NCC(=O)N2CCN(c3nc(-c4cnc(N)nc4C(F)F)nc(N4CCOCC4)n3)CC2)CC1` is reported as 70% (binding, competition with immobilised ligand; 1 µM).
`CC(=O)c1c(NS(C)(=O)=O)c2cc(-c3ccc(Cl)cc3)c(-c3ccc(Cl)cc3Cl)nc2n(C)c1=O` has a remaining binding of 100% (cell-free assay, competition with immobilised ligand; 1 µM).
`CN(C)c1nccc(-c2cnn3ncccc23)n1` has a remaining binding of 100% (binding; 1 µM).
The remaining binding of `c1cncc(-c2cccc(Nc3nccc(NC4CCCCC4)n3)c2)c1` is reported as 51% (binding, competition with immobilised ligand; 10 µM).
With `CN(C)c1nccc(-c2cnc3ncccn23)n1` the remaining binding was 0% (binding; 1 µM).
The remaining binding of `CNC(=O)Nc1ccc2c(c1)[C@@]1(CC2)OC(=O)N(CC(=O)N(Cc2ccc(F)cc2)[C@@H](C)C(F)(F)F)C1=O` is reported as 98% (cell-free assay, competition with immobilised ligand; 1 µM).
`CNC(=O)[C@@H]1CC[C@@H](n2c(-c3ccc4cnccc4c3)nc3ccc(C(=O)NCc4cccc(C(N)=O)c4)cc32)C1` has a remaining binding of 100% (binding, competition with immobilised ligand; 1 µM).
`N#CC1(c2ccccn2)CCN(Cc2cc(C(=O)N3CCCC3)c(=O)n3ccccc23)CC1` gave a remaining binding of 95% (cell-free assay, competition with immobilised ligand; 1 µM).
`O=C(NCCCN1CCOCC1)c1ccc(Nc2ncc(Cl)c(-c3ccc(Cl)s3)n2)cc1` gave a remaining binding of 80% (binding, competition with immobilised ligand; 1 µM).
For `COc1cc(-c2cn(C3CCc4ccccc4N(CC(F)(F)F)C3=O)nn2)ccc1-n1ccc(C)n1` (stereo not drawn), the remaining binding was 100% (cell-free assay, competition with immobilised ligand; 1 µM).
`N[C@H]1CCN(c2nccc(-c3cnn4ncccc34)n2)C1` gave a remaining binding of 84% (binding; 1 µM).
